# proCasp3 act = activators of human procaspase-3. P42574. recombinant procaspase-3 D3A, Ac-DEVD-pNA absorbance 405 nm. activation, % at 8.5 µM. actives 0.11% (n = 330,000). AID 463141;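 active means activation above the mean of all tested compounds plus 3 SD, cut at about 21% in these data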;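 further: 0% = DMSO alone and 100% = DMSO wells spiked with extra 5 µM PC-3 D3A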
# Target sequence (P42574 whole entry D9A/D28A/D175A): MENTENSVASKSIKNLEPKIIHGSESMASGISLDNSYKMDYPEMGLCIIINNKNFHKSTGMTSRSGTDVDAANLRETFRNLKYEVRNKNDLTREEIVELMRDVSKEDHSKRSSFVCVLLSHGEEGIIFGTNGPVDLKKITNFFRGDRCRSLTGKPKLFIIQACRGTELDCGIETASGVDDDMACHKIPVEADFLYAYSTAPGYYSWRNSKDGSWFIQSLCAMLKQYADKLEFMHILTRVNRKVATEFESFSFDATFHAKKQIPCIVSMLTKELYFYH
#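 System: Procaspase-3 D3A mutant. Medium: Zinc-free 300 mM NaCl, 50 mM HEPES, 0.01% Triton X-100. Schedule: 1 h preincubation plus 2 h reaction at 25 °C. Measured by: 405 nm absorbance of p-nitroaniline, reads at 0 and 120 min. Read-out: percent activation relative to control range.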
# CHT block = human CHT choline transport inhibition; Q9GZV3; CHT-expressing cells, membrane potential dye, choline response; active compounds read low; B-score at 10 µM; actives 0.86% (n = 310,000);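 active means B-score over 3 SD under the library average, and starting fluorescence ratio not unusually high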;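 further: choline stimulus applied at its EC90 after an EC20 pre-addition; B-score computed on integrated fluorescence ratio after choline addition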
# CHT allo act = allosterically activates the human high affinity choline transporter. Q9GZV3. CHT-expressing cells, membrane potential dye, choline EC20; active compounds read high; LV-AA mutant CHT in HEK293 cells. B-score at 10 µM. actives 0.49% (n = 310,000). AID 488977;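 active means initial fluorescence not abnormally high and integrated response B-score, plate-corrected, over 3 SD above library mean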
# proCasp7 act = counter-screen for procaspase-3 activators: activators of human procaspase-7. actives 0.093% (n = 330,000). P55210. AID 463210. activation, % at 8.5 µM. recombinant procaspase-7, Ac-DEVD-pNA absorbance 405 nm; D23A/D198A/D206A triple mutant, cannot self-cleave; scale: DMSO 0, 5 µM enzyme 100;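 active means percent activation above the screen-wide mean plus 3 SD, cut at about 25% in these data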
# Target sequence (P55210 whole entry D23A/D198A/D206A): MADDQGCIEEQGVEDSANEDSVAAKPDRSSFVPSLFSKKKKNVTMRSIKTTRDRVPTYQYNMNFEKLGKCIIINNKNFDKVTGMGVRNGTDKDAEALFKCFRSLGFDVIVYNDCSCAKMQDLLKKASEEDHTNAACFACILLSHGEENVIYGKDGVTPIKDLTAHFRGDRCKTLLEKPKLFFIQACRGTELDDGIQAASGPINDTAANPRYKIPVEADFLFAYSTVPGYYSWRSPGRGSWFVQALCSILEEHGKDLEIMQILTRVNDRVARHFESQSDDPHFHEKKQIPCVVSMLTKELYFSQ
#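 System: Uncleavable procaspase-7 mutant enzyme; Amount: 2 µM procaspase-7 mutant as dispensed; Schedule: 1 h compound preincubation, 2 h substrate cleavage, 25 °C; Measured by: 405 nm absorbance of p-nitroaniline; Evaluation: percent activation from buffer-corrected 0–120 min absorbance change; Control set: low DMSO alone, high DMSO plus 5 µM PC-7.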
# CHT block conf = human CHT inhibition, confirmatory screen; CHT-expressing cells, choline membrane potential dye; LV-to-AA substituted CHT, HEK293 cells; actives 70% (n = 2,400); AID 493221; CHT activity remaining % of control (active compounds read low), % at 10 µM; shares compounds with CHT block;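 active means choline transporter activity left, mean of duplicates at 10 µM, below buffer-only control mean minus 3 SD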;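 further: depolarization triggered by choline at its EC90 following an EC20 pre-addition; 0% = hemicholinium-3 full block and 100% = buffer-only control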
# HEK293 MPD ctr = activity in parental HEK293 cells lacking CHT. shares compounds with CHT block. membrane potential dye, choline response; active = decrease or increase beyond buffer ±3SD. membrane potential ratio readout (active if shifted either direction beyond buffer ±3SD; no single direction) at 10 µM. actives 4% (n = 2,400);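 further: parental cells lack the transporter so any hit is non-specific; ratio is peak minus trough fluorescence over baseline after EC90 choline challenge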
# CHT act confirm = human CHT activation, confirmatory screen | shares compounds with CHT allo act | CHT-expressing cells, membrane potential dye fluorescence (FDSS); % of choline EC20–EC90 response window; HEK293 expressing CHT LV-AA mutant; choline added at its EC20 | activation, % at 10 µM | actives 91% (n = 2,500);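 active means primary screen active, with duplicate mean activation above negative control mean plus 3 SD, cut at about 11% in these data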
# HEK293 MP dye = activity in parental HEK293 cells lacking CHT. shares compounds with CHT allo act. membrane potential dye fluorescence (FDSS); measured after EC20 choline addition. ratio readout change at 10 µM, hits read low. actives 62% (n = 2,500). AID 623908;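 active means duplicate-averaged ratio beyond 3 SD from buffer wells, up or down, though filed actives are nearly all decreases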
# The depositor's hits bear a star; i = inactive; x = no result shown. Rows were chosen to be rich in hits. Some 1.3% of all compounds tested hit in one or more screens of this group.
SMILES,proCasp3 act,CHT block,CHT allo act,proCasp7 act,CHT act confirm,HEK293 MP dye,others
COc1ccccc1NC(=O)CSc1nccc(-c2ccco2)n1,-1,x,x,-7,x,x,
COc1cnc(-c2ccccn2)nc1N(C)C,1,i,i,-16,33*,-36*,
CCn1cc(C(=O)OCc2ccc(F)cc2)c(=O)c2ccc(C)nc21,-5,i,8*,-9,56*,-87*,
c1ccc(CN2CCN(c3nc(NCc4ccco4)c4ccccc4n3)CC2)cc1,5,i,6.4*,7,26*,-53*,
CC(C)Cn1c(/C=C/c2ccccc2)nc2ccccc21,-1,i,i,12,23*,i,
CNc1nc2c(C)cccn2c(=O)c1C=NCc1ccccc1,4,i,i,10,x,x,
O=C(CSCc1c(F)cccc1Cl)NNC(=S)NC1CCCCC1,5,i,i,-1,x,x,
CCCN1CCN(C(=O)c2ccc(F)c(S(=O)(=O)N3CCOCC3)c2)CC1,3,x,x,2,x,x,
CC1CCN(c2ccccc2NC(=O)c2ccc(F)cc2)CC1,-7,i,9.3*,3,23*,i,
O=C(O)CCn1c2c(c3ccccc31)CCCC2,3,i,i,-5,x,x,
O=[N+]([O-])c1c(Nc2cccc(O)c2)cc(Cl)c2nonc12,-3,-7.4*,i,-11,x,x,CHT block conf=28%*;HEK293 MPD ctr=i
Cc1sc2nc(CN3CCCC3)nc(N3CCC(C(N)=O)CC3)c2c1C,-2,i,8.9*,-4,67*,-54*,
O=C(NCCc1ccccn1)c1nc(Cn2ccc([N+](=O)[O-])n2)no1,3,i,i,1,x,x,
COc1ccccc1NC(=O)c1cnc(SCC(=O)NCC2CCCO2)n(C)c1=O (stereo unspecified),1,i,i,11,x,x,
Nc1ncc(CCN2CCOCC2)c(-c2ccc(F)cc2)n1,8,i,i,7,x,x,
CCOC(=O)c1cc(-c2ccncc2)nc2c1c(C)nn2-c1ccccn1,8,i,7.7*,1,30*,-20*,
O=c1cc(CN2CCN(CCO)CC2)c2cc3c(cc2o1)CCC3,7,i,i,4,46*,-44*,
COc1ccc(C[C@H]2CN3C(=NC[C@H]3Cc3ccccc3)N2CCNC(=O)CCC2CCCCC2)cc1,3,i,i,2,32*,i,
CC(C)C(NC(=O)C1CC(=O)N(Cc2ccccc2)C1)c1nc2ccccc2[nH]1 (stereo unspecified),6,x,x,6,x,x,
COC(=O)COc1ccc(S(=O)(=O)N2CCN(c3ccccc3)CC2)cc1,4,i,i,2,x,x,
N=c1n(CCO)c2ccccc2n1Cc1ccc(Cl)cc1,17,i,i,10,x,x,
COc1ccc(S(=O)(=O)N2c3ccccc3OCC2C)cc1 (stereo unspecified),-4,i,7.1*,0,32*,i,
CCN(Cc1ccncc1)Cc1cn[nH]c1-c1ccc(OC)cc1F,-3,i,i,4,x,x,
Cc1cc[n+](CCC(=O)O)c2ccccc12,4,i,i,-6,x,x,
COc1ccc(-n2cc(CNCCCN3CCCC3=O)c(-c3ccccc3Cl)n2)cc1,0,i,6.3*,12,19*,i,
SMILES,proCasp3 act,CHT block,CHT allo act,proCasp7 act,CHT act confirm,HEK293 MP dye,others
CCc1cccc(C)c1NC(=O)CN(C)Cc1ccccc1F,6,i,i,17,13*,i,
CCc1ccc(N(C(=O)c2csnn2)C(C(=O)NC(C)(C)C)c2ccncc2)cc1 (stereo unspecified),3,i,i,0,x,x,
CCCCNC(=NCc1cccc(C(F)(F)F)c1)Nc1ccccc1,2,i,12*,7,18*,i,
Cc1cccc(N2CCN(C(=O)c3ccc(NS(=O)(=O)c4ccc5[nH]c(=O)[nH]c5c4)cc3)CC2)c1C,12,-5.1*,i,5,x,x,CHT block conf=i;HEK293 MPD ctr=i
NC(=O)C1CCCN(C(=O)c2ccc3c(c2)NC(=O)CS3)C1 (stereo unspecified),4,x,x,0,x,x,
Cc1cccc2cc(CN(Cc3cccnc3)C(=O)c3cccs3)c3nnnn3c12,4,i,i,11,x,x,
S=C(Nc1cccc2ccccc12)NC1CCCCC1,-5,i,i,-4,x,x,
Cc1cc(C(=O)CN2C(=O)C(=O)N(CC(C)C)C2=O)c(C)n1C1CC1,0,x,x,2,x,x,
O=C(NC12CC3CC(CC(C3)C1)C2)c1c(Cl)cccc1Cl,-6,i,i,2,x,x,
O=C(Nc1ccc2nc(SCc3ccc(Cl)cc3)sc2c1)c1ccccc1C(=O)N1CCOCC1,0,i,i,7,46*,i,
CCCCOc1ccc(N=Cc2cccs2)cc1,6,i,i,-2,x,x,
COCCCNC(=O)c1ccc(N2CCCC2)c(NS(=O)(=O)c2ccc(C)cc2)c1,0,i,i,12,x,x,
Cc1cccn2c(Nc3ccccc3)c(-c3ccccn3)nc12,-10,i,i,-2,41*,-25*,
FC(F)Sc1ccc(-n2c(-c3ccc(Cl)cc3)c[n+]3c2CCC3)cc1,13,i,6.3*,-3,30*,-35*,
CC1(C)Cc2c(sc3c2C2=NCCN2C=N3)CO1,3,i,9.3*,6,75*,-63*,
CCCc1n(CC)c2ccccc2[n+]1CC(O)COC1CCCCC1 (stereo unspecified),1,i,7*,3,40*,i,
CCOc1ccc(-c2c[n+]3c(n2-c2ccccc2)CCCCC3)cc1,3,i,7.2*,-2,15*,i,
COCCn1c(N)c(C(=O)NCC2CCCO2)c2nc3ccccc3nc21 (stereo unspecified),-11,i,i,-22,x,x,
O=S(=O)(NCc1ccccc1)c1ccc(NC(=S)NCc2ccco2)cc1,4,i,i,3,x,x,

# Screening results as filed in PubChem BioAssay.
